Measured values from ChEMBL document CHEMBL3616378 (J Med Chem, 2015).

Columns and labels:
[1] = target: T1, Metabotropic glutamate receptor 2 (Homo sapiens, UniProt Q14416); experiment: Displacement of [3H]-459477 from human recombinant mGlu2 receptor expressed in AV12 cells after 90 mins by liquid scintillation counting; format: cell-based
[2] = target: T2, Metabotropic glutamate receptor 3 (Homo sapiens, UniProt Q14832); experiment: Displacement of [3H]-459477 from human recombinant mGlu3 receptor expressed in AV12 cells after 90 mins by liquid scintillation counting; format: cell-based
T2 sequence (Q14832 whole entry): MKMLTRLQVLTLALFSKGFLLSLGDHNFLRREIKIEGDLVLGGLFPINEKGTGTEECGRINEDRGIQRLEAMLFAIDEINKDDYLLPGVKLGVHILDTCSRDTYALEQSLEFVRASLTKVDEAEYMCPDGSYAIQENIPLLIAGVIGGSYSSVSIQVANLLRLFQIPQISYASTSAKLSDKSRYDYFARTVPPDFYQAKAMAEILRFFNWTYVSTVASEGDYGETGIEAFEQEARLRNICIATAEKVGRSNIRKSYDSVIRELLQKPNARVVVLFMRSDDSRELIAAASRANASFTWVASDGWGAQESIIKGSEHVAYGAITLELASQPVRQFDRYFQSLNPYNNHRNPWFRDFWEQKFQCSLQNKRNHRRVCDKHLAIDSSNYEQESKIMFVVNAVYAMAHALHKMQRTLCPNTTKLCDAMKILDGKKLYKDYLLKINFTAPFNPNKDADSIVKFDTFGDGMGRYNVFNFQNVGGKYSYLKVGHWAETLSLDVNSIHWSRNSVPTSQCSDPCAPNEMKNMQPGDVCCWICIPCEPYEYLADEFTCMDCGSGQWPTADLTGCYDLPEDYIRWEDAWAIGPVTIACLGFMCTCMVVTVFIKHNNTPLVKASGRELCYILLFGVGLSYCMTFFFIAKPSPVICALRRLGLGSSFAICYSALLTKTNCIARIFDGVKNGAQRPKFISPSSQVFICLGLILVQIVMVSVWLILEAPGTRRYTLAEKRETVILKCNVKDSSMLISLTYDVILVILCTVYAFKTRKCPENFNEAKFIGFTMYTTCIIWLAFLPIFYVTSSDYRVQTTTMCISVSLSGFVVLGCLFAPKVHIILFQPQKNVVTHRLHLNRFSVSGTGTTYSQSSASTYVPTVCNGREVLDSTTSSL

[3] = target: T1, Metabotropic glutamate receptor 2; experiment: Agonist activity at human recombinant mGlu2 receptor expressed in AV12 cells assessed as stimulation of Ca2+ mobilization after 1 hr by FLIPR assay; format: functional, cell-based
[4] = target: T1, Metabotropic glutamate receptor 2; experiment: Antagonist activity at human recombinant mGlu2 receptor expressed in AV12 cells assessed as inhibition of glutamate-stimulated Ca2+ mobilization after 1 hr by FLIPR assay; format: functional, cell-based
Outline: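 AV12 cells stably co-expressing rat EAAT1, Gα15 and human mGlu2 (Bmax 1.35 pmol/mg), plated 85K/well 24 h ahead in medium with 250 µM L-glutamine. Compounds were dissolved from 10 mM stocks in 0.1N NaOH and run as 10-point 3-fold series. Fluo-3 AM Ca2+ transients were read by FLIPR. Read-out was % inhibition of the EC90 glutamate response, with relative IC50 from a four-parameter logistic fit.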

[5] = target: T2, Metabotropic glutamate receptor 3; experiment: Agonist activity at human recombinant mGlu3 receptor expressed in AV12 cells assessed as inhibition of forskolin-stimulated cAMP production after 1 hr by fluorescence assay; format: functional, cell-based
[6] = target: T2, Metabotropic glutamate receptor 3; experiment: Antagonist activity at human recombinant mGlu3 receptor expressed in AV12 cells assessed as reversal of DCG-4-inhibited, forskolin-stimulated cAMP production after 1 hr by fluorescence assay; format: functional, cell-based
[7] = target: T2, Metabotropic glutamate receptor 3; experiment: Agonist activity at human recombinant mGlu3 receptor expressed in AV12 cells assessed as stimulation of Ca2+ mobilization after 1.5 hrs by FLIPR assay; format: functional, cell-based
[8] = target: T2, Metabotropic glutamate receptor 3; experiment: Antagonist activity at human recombinant mGlu3 receptor expressed in AV12 cells assessed as inhibition of glutamate-stimulated Ca2+ mobilization after 1.5 hrs by FLIPR assay; format: functional, cell-based
[9] = target: T1, Metabotropic glutamate receptor 2; experiment: Antagonist activity at human recombinant mGlu2 receptor expressed in AV12 cells assessed as reversal of DCG-4-inhibited, forskolin-stimulated cAMP production after 1 hr by fluorescence assay; format: functional, cell-based
[10] = target: T1, Metabotropic glutamate receptor 2; experiment: Agonist activity at human recombinant mGlu2 receptor expressed in AV12 cells assessed as inhibition of forskolin-stimulated cAMP production after 20 min by fluorescence assay
[11] = target: T2, Metabotropic glutamate receptor 3; experiment: Agonist activity at wild type human recombinant mGlu3 receptor expressed in AV12 cells assessed as stimulation of Ca2+ mobilization after 1 hr by FLIPR assay; format: functional, cell-based
[12] = target: Metabotropic glutamate receptor 3 (Homo sapiens, UniProt Q14832, D279E); experiment: Agonist activity at human recombinant mGlu3 receptor D279E mutant expressed in AV12 cells assessed as stimulation of Ca2+ mobilization after 1 hr by FLIPR assay; format: functional, cell-based
Chain of Metabotropic glutamate receptor 3 (Homo sapiens, UniProt Q14832, D279E) (Q14832 23-879 D279E limits assumed): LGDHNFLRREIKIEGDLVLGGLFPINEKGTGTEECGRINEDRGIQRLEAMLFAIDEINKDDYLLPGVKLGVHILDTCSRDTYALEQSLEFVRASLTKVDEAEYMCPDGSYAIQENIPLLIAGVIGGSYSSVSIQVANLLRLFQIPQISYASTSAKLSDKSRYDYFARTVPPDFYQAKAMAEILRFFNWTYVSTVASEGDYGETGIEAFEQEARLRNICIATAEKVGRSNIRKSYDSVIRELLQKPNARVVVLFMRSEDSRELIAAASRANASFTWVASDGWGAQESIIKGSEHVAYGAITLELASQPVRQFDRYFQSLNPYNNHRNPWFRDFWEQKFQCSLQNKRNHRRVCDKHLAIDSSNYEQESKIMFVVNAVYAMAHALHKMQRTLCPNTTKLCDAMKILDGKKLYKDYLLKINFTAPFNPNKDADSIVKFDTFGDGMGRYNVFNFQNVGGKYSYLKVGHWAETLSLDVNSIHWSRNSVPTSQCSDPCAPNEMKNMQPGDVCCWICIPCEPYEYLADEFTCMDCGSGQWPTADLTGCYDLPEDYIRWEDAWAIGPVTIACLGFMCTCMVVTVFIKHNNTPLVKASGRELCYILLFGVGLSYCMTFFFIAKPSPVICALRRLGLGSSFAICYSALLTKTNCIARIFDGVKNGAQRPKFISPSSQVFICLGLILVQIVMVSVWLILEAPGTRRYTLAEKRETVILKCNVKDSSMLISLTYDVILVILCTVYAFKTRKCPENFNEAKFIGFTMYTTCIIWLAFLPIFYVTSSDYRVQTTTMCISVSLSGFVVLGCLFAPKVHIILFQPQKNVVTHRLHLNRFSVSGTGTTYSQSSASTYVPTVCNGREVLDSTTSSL

[13] = target: Metabotropic glutamate receptor 3 (Homo sapiens, UniProt Q14832, Q306L); experiment: Agonist activity at human recombinant mGlu3 receptor Q306L mutant expressed in AV12 cells assessed as stimulation of Ca2+ mobilization after 1 hr by FLIPR assay; format: functional, cell-based
Chain of Metabotropic glutamate receptor 3 (Homo sapiens, UniProt Q14832, Q306L) (Q14832 23-879 Q306L limits assumed): as the sequence (Q14832 23-879 D279E limits assumed) above, with E257D, Q284L counted along it

[14] = target: Metabotropic glutamate receptor 3 (Homo sapiens, UniProt Q14832, D279E/Q306L); experiment: Agonist activity at human recombinant mGlu3 receptor D279E and Q306L mutant expressed in AV12 cells assessed as stimulation of Ca2+ mobilization after 1 hr by FLIPR assay; format: functional, cell-based
Chain of Metabotropic glutamate receptor 3 (Homo sapiens, UniProt Q14832, D279E/Q306L) (Q14832 23-879 D279E/Q306L limits assumed): as the sequence (Q14832 23-879 D279E limits assumed) above, with Q284L counted along it

T1 sequence (Q14416 whole entry): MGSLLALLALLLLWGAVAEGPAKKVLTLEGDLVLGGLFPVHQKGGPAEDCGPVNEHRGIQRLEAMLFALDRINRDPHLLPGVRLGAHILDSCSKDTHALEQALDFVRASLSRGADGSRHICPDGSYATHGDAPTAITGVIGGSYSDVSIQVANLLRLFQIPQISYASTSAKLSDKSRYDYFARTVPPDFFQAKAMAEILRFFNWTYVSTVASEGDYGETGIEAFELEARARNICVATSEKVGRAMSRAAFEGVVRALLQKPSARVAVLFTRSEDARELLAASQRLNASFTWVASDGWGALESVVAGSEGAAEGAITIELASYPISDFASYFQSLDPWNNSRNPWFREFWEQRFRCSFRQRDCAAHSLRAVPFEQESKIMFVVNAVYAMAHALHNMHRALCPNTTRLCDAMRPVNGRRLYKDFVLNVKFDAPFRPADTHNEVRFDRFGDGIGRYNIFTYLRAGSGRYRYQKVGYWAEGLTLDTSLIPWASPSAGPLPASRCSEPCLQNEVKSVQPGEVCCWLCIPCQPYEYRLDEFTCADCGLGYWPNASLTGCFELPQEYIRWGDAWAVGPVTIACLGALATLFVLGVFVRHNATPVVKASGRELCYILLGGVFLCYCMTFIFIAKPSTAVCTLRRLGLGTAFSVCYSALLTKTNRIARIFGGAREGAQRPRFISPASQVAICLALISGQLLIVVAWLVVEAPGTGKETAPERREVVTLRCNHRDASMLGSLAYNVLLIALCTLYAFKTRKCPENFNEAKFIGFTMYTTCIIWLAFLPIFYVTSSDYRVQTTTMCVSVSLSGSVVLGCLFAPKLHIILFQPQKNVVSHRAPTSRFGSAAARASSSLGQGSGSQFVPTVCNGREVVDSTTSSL

Compound	Ki [1]	Ki [2]	EC50 [3]	IC50 [4]	EC50 [5]	IC50 [6]	EC50 [7]	IC50 [8]	IC50 [9]	EC50 [10]	EC50 [11]	EC50 [12]	EC50 [13]	EC50 [14]
N[C@@]1(C(=O)O)C[C@@H](Sc2ccccc2)[C@H]2[C@H](C(=O)O)[C@H]21	0.42 µM	0.138 µM	> 12.5 µM	> 12.5 µM	> 25 µM	1.07 µM	> 25 µM	7.69 µM						
N[C@@]1(C(=O)O)C[C@H](Sc2ccccc2)[C@H]2[C@H](C(=O)O)[C@H]21	1.23 µM	0.272 µM	> 25 µM	> 12.5 µM	> 25 µM		> 5 µM	6.71 µM	15.3 µM					
Cc1nnc(S[C@@H]2C[C@@](N)(C(=O)O)[C@@H]3[C@@H](C(=O)O)[C@@H]32)[nH]1	0.121 µM	0.0624 µM	0.0395 µM		0.103 µM		0.105 µM			0.0104 µM				
N[C@@]1(C(=O)O)C[C@@H](Sc2nnc(C(F)(F)F)[nH]2)[C@H]2[C@H](C(=O)O)[C@H]21		0.0567 µM			0.0795 µM	0.528 µM	0.082 µM							
Nc1nnc(S[C@@H]2C[C@@](N)(C(=O)O)[C@@H]3[C@@H](C(=O)O)[C@@H]32)[nH]1	0.067 µM	0.0583 µM	0.013 µM		0.074 µM		> 25 µM	0.0947 µM		0.0045 µM				
N[C@@]1(C(=O)O)C[C@@H](Sc2c[nH]nn2)[C@H]2[C@H](C(=O)O)[C@H]21	0.142 µM	0.259 µM			0.235 µM	2.38 µM	> 25 µM	5.51 µM		0.0124 µM				
N[C@@]1(C(=O)O)C[C@H](Sc2n[nH]c(C(F)(F)F)n2)[C@H]2[C@H](C(=O)O)[C@H]21		0.0431 µM			0.0305 µM		> 25 µM	0.624 µM						
N[C@@]1(C(=O)O)C[C@H](Sc2c[nH]nn2)[C@H]2[C@H](C(=O)O)[C@H]21	0.111 µM	0.0651 µM	0.019 µM		0.0927 µM		> 25 µM	2.79 µM		0.0052 µM				

The remaining lines, values ahead:

Ki [1]	Ki [2]	EC50 [3]	IC50 [4]	EC50 [5]	IC50 [6]	EC50 [7]	IC50 [8]	IC50 [9]	EC50 [10]	EC50 [11]	EC50 [12]	EC50 [13]	EC50 [14]	Compound
0.0958 µM	0.0632 µM	0.0536 µM		0.0777 µM	0.459 µM	> 25 µM	0.154 µM		0.0118 µM					N[C@@]1(C(=O)O)C[C@@H](Sc2nnc(C(F)F)[nH]2)[C@H]2[C@H](C(=O)O)[C@H]21
0.266 µM	0.157 µM	0.0878 µM		0.281 µM	0.859 µM	> 25 µM	> 12.5 µM		0.0165 µM					CC(C)c1nnc(S[C@@H]2C[C@@](N)(C(=O)O)[C@@H]3[C@@H](C(=O)O)[C@@H]32)[nH]1
0.0604 µM	0.126 µM			0.227 µM	4.26 µM	> 25 µM	3.1 µM		0.0112 µM					N[C@@]1(C(=O)O)C[C@H](Sc2nnc[nH]2)[C@H]2[C@H](C(=O)O)[C@H]21
0.171 µM	0.079 µM	0.146 µM		0.0966 µM		> 25 µM	3.59 µM		0.0443 µM					Cc1nnc(S[C@H]2C[C@@](N)(C(=O)O)[C@@H]3[C@@H](C(=O)O)[C@@H]32)[nH]1
0.0134 µM	0.0575 µM	0.0063 µM		0.0273 µM		> 25 µM	0.244 µM		0.00058 µM					N[C@@]1(C(=O)O)C[C@H](Sc2nnc(C(F)F)[nH]2)[C@H]2[C@H](C(=O)O)[C@H]21
0.0278 µM	0.069 µM	0.0201 µM		0.112 µM		> 25 µM	3.87 µM		0.0064 µM					Nc1nnc(S[C@H]2C[C@@](N)(C(=O)O)[C@@H]3[C@@H](C(=O)O)[C@@H]32)[nH]1
0.339 µM	0.0827 µM	0.242 µM		0.0779 µM		> 25 µM	2.35 µM		0.074 µM					CC(C)c1nc(S[C@H]2C[C@@](N)(C(=O)O)[C@@H]3[C@@H](C(=O)O)[C@@H]32)n[nH]1
0.0717 µM	0.107 µM	0.0344 µM		0.0279 µM		0.14 µM			0.007 µM					N[C@@]1(C(=O)O)CC[C@H]2[C@H](C(=O)O)[C@H]21
										1 µM	4.18 µM	1.48 µM	5.12 µM	N[C@@H](CCC(=O)O)C(=O)O [GLUTAMIC ACID]
